Reference: ChEMBL document CHEMBL3228031, “Prodrugs of 9-(beta-D-arabinofuranosyl)adenine 2. Synthesis and evaluation of a number of 2',3'- and 3',5'-di-O-acyl derivatives” (J Med Chem, 1979)
≈ marks a conversion by molar mass, not a printed value. Calls of active or inactive are those of the source. The calls are words filed in the database; no cut-off is given here.

Legend:
[1] = Aqueous solubility of the compound at pH 7; format: physicochemical
Adenosine deaminase = biological target: T1, Adenosine deaminase (Bos taurus, UniProt P56658); experiment: Activity of calf mucosal adenosine deaminase assessed as enzyme-mediated drug metabolism by liquid chromatographic analysis; format: ADME; settings: cattle
T1 sequence (P56658 whole entry): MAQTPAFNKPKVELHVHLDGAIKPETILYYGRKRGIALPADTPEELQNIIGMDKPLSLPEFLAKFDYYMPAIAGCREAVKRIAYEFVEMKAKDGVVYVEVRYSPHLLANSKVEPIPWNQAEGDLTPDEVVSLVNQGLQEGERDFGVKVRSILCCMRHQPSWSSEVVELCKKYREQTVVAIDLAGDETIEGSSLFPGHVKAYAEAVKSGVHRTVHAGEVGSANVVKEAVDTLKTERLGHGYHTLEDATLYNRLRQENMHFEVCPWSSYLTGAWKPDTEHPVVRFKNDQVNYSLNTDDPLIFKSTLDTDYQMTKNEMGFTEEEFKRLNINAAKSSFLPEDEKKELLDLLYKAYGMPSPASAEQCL
In short: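 Drug exposed to the deaminase, with enzyme level also raised 10- and 100-fold. Reaction mixtures analysed by reverse-phase C18 LC (aqueous acetonitrile eluent, 254-nm UV detection) for unchanged substrate.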

Human alphaherpesvirus 1 [2] = experiment: Antiviral activity against Herpes simplex virus 1 assessed as plaque reduction at 1.75 x 10^-5 M by cell-based assay relative to control; format: functional
In short: (§1)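 HSV-1 plaque-reduction assay by the Hsiung–Melnick procedure. Challenge was 125-300 plaque-forming units. An ara-A control was run alongside each sample at the same molar concentration with an identical virus challenge. Data were confirmed by duplicate assay (±10%).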

Human alphaherpesvirus 1 [3] = experiment: Antiviral activity against Herpes simplex virus 1 assessed as plaque reduction at 1.75 x 10^-5 M by cell-based assay relative to vidarabine; format: functional; in short: as §1
Human alphaherpesvirus 1 [4] = experiment: Antiviral activity against Herpes simplex virus 1 assessed as plaque reduction at 0.54 x 10^-5 M by cell-based assay relative to vidarabine; format: functional; in short: as §1
Human alphaherpesvirus 2 [5] = experiment: Antiviral activity against Herpes simplex virus 2 Magill infected in guinea pig assessed as prevention of death at 3% compound concentration treated intravaginally bid for 4 days measured on day 16 post-infection; format: functional, organism-based
In short: (§2)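 Animals were infected intravaginally with 1 × 10^2.82 PFU in 0.1 mL. Drug ointments were given intravaginally starting 4 h postinfection, then twice daily for 4 days, filling the vagina. Clinical signs were scored as animals positive/infected. Cure meant no symptoms, or symptoms healed by day 16 postinfection; it was reported as cured/infected.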

Human alphaherpesvirus 1 [6] = experiment: Antiviral activity against Herpes simplex virus 1 assessed as plaque reduction at 1.83 x 10^-5 M by cell-based assay relative to vidarabine; format: functional; settings: Human alphaherpesvirus 1, read-out: INH; in short: as §1
Human alphaherpesvirus 2 [7] = experiment: Antiviral activity against Herpes simplex virus 2 Magill infected in guinea pig assessed as prevention of vulvo-vaginal swelling at 3% compound concentration treated intravaginally bid for 4 days measured on day 16 post-infection; format: functional, organism-based; in short: as §2
Cavia porcellus [8] = organism: Cavia porcellus; experiment: Toxicity in albino guinea pig assessed as death at 3% compound concentration treated intravaginally bid for 4 days; format: organism-based; settings: in vivo, other, 96 h
In short: (§3)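 Uninfected control animals received drug ointment intravaginally (topical), twice daily for 4 days, in an amount enough to fill the vagina.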

Human alphaherpesvirus 1 [9] = experiment: Antiviral activity against Herpes simplex virus 1 assessed as plaque reduction at 0.18 x 10^-5 M by cell-based assay relative to vidarabine; format: functional; in short: as §1
Human alphaherpesvirus 2 [10] = experiment: Antiviral activity against Herpes simplex virus 2 Magill infected in guinea pig assessed as prevention of vaginal discharge at 3% compound concentration treated intravaginally bid for 4 days measured on day 16 post-infection; format: functional, organism-based; in short: as §2
Human alphaherpesvirus 1 [11] = experiment: Antiviral activity against Herpes simplex virus 1 assessed as plaque reduction at 1.83 x 10^-5 M by cell-based assay relative to control; format: functional; in short: as §1
Human alphaherpesvirus 2 [12] = experiment: Antiviral activity against Herpes simplex virus 2 Magill infected in guinea pig assessed as prevention of paralysis at 3% compound concentration treated intravaginally bid for 4 days measured on day 16 post-infection; format: functional, organism-based; in short: as §2
Human alphaherpesvirus 2 [13] = experiment: Antiviral activity against Herpes simplex virus 2 Magill infected in guinea pig assessed as prevention of inflammation at 3% compound concentration treated intravaginally bid for 4 days measured on day 16 post-infection; format: functional, organism-based; in short: as §2
Cavia porcellus [14] = organism: Cavia porcellus; experiment: Toxicity in albino guinea pig assessed as development of erythema at 3% compound concentration treated intravaginally bid for 4 days; format: organism-based; settings: in vivo, other, 96 h; in short: as §3
Human alphaherpesvirus 2 [15] = experiment: Antiviral activity against Herpes simplex virus 2 Magill infected in guinea pig assessed as prevention of vesiculation of labia and vulva at 3% compound concentration treated intravaginally bid for 4 days measured on day 16 post-infection; format: functional, organism-based; in short: as §2
Human alphaherpesvirus 1 [16] = experiment: Antiviral activity against Herpes simplex virus 1 assessed as plaque reduction at 5.47 x 10^-5 M by cell-based assay relative to vidarabine; format: functional; in short: as §1
Human alphaherpesvirus 1 [17] = experiment: Antiviral activity against Herpes simplex virus 1 assessed as plaque reduction at 0.18 x 10^-5 M by cell-based assay relative to control; format: functional; in short: as §1
Human alphaherpesvirus 1 [18] = experiment: Antiviral activity against Herpes simplex virus 1 assessed as plaque reduction at 1.76 x 10^-5 M by cell-based assay relative to control; format: functional; in short: as §1
Human alphaherpesvirus 1 [19] = experiment: Antiviral activity against Herpes simplex virus 1 assessed as plaque reduction at 1.76 x 10^-5 M by cell-based assay relative to vidarabine; format: functional; in short: as §1

Structure (SMILES) | solubility ([1]; aqueous, read-out: solubility) | Stability (Adenosine deaminase) | solubility ([1]; buffer) | inhibition at 17.5 µM (Human alphaherpesvirus 1 [2]) | inhibition at 17.5 µM (Human alphaherpesvirus 1 [3]) | inhibition at 1.8 µM (Human alphaherpesvirus 1 [9]) | inhibition at 1.8 µM (Human alphaherpesvirus 1 [17]) | further results
CC(=O)OC[C@H]1O[C@@H](n2cnc3c(N)ncnc32)[C@@H](O)[C@@H]1OC(C)=O | 4700 µg/mL (≈ 13.4 mM) | Stable |  | 81% | 87% |  |  | inhibition at 5.4 µM (Human alphaherpesvirus 1 [4]): 79%
CCC(=O)O[C@H]1[C@H](OC(=O)CC)[C@@H](CO)O[C@H]1n1cnc2c(N)ncnc21 | 4500 µg/mL (≈ 11.9 mM) | Stable |  |  |  | 60% |  | Activity (Human alphaherpesvirus 2 [5]): Active; inhibition at 18.3 µM (Human alphaherpesvirus 1 [6]): 90%; Activity (Human alphaherpesvirus 2 [7]): Active; Activity (Cavia porcellus [8]): Toxic; Activity (Human alphaherpesvirus 2 [10]): Active; inhibition at 18.3 µM (Human alphaherpesvirus 1 [11]): 15%; Activity (Human alphaherpesvirus 2 [12]): Active; Activity (Human alphaherpesvirus 2 [13]): Active; Activity (Cavia porcellus [14]): Toxic; Activity (Human alphaherpesvirus 2 [15]): Active
Nc1ncnc2c1ncn2[C@@H]1O[C@H](CO)[C@@H](OC(=O)c2ccccc2)[C@@H]1OC(=O)c1ccccc1 | < 10 µg/mL | Stable |  |  |  |  |  | inhibition at 54.7 µM (Human alphaherpesvirus 1 [16]): 100%
CCC(=O)O[C@H]1[C@H](O)[C@@H](CO)O[C@H]1n1cnc2c(N)ncnc21 |  | Stable | soluble |  |  | 36% | 4% | inhibition at 17.6 µM (Human alphaherpesvirus 1 [18]): 35%; inhibition at 17.6 µM (Human alphaherpesvirus 1 [19]): 88%
CCC(=O)O[C@H]1[C@H](O)[C@H](n2cnc3c(N)ncnc32)O[C@@H]1CO |  | Unstable | soluble |  |  | 36% | 5% | inhibition at 17.6 µM (Human alphaherpesvirus 1 [18]): 80%; inhibition at 17.6 µM (Human alphaherpesvirus 1 [19]): 87%

Continued, in another order:

solubility ([1]; aqueous, read-out: solubility) | Stability (Adenosine deaminase) | solubility ([1]; buffer) | Structure (SMILES) | inhibition at 17.5 µM (Human alphaherpesvirus 1 [2]) | inhibition at 17.5 µM (Human alphaherpesvirus 1 [3]) | inhibition at 1.8 µM (Human alphaherpesvirus 1 [9]) | inhibition at 1.8 µM (Human alphaherpesvirus 1 [17]) | further results
 | Unstable | soluble | CC(C)C(=O)O[C@H]1[C@H](O)[C@H](n2cnc3c(N)ncnc32)O[C@@H]1CO | 99% | 90% | 60% | 26% | 
20 µg/mL (≈ 0.0491 mM) | Stable |  | CC(C)C(=O)OC[C@H]1O[C@@H](n2cnc3c(N)ncnc32)[C@@H](O)[C@@H]1OC(=O)C(C)C | 0% | 90% |  |  | 
